Experimental findings from ChEMBL document CHEMBL1129667, “Synthesis and antiviral activity of 2'-deoxy-4'-thio purine nucleosides” (J Med Chem, 1996) are described below.

The species entered for assay [1] is Homo sapiens. Description: Cytotoxic activity of compound against uninfected 2.2.15 cells. The class given is functional. Conditions: HepG2 2.2.15. The method, boiled down:
(§1)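 Growing cultures of 2.2.15 cells, used for both antiviral effect and cytotoxicity. IC50 and CC50 each come from five compound concentrations encompassing the value. Data are means of four replicate samples.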

Assay [2] is filed under the species Homo sapiens. Description: Inhibitory activity of compound against hepatitis B virus (HBV) in growing cultures of 2.2.15 cells. The class given is functional, cell-based. Conditions: HepG2 2.2.15. Put shortly: as §1
For assay [3], the system named is CCRF-CEM. Description: Cytotoxic activity of compound against growing cultures of human leukemic T-cell lines CEM 100 uM. The assay is classed as functional.
The subject of assay [4] is IM-9. Description: Cytotoxic activity of compound against growing cultures of human leukemicB-cell line IM-9 at 100 uM. The assay is classed as functional.
In assay [5] the test system is MRC5. As to the kind of experiment: Inhibitory activity of compound against human cytomegalovirus (HCMV) strain AD169 in monolayers of MRC5 cells. The assay is classed as functional, cell-based. Put shortly:
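MRC5 human embryonic lung monolayers infected with HCMV AD169 at ca. 0.01 infectious particles/cell. Compound added at six concentrations, each in triplicate, then incubated 5 days. IC50 estimated from well HCMV DNA measured by blotting and quantitative specific DNA hybridization. Reported value is the mean of at least two determinations done at different times.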

In assay [6] the test system is MRC5. Description: Cytotoxic activity of compound against uninfected MRC5 cells. The assay is classed as functional. The settings on record: Homo sapiens. The method, boiled down: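 Uninfected MRC5 monolayers given the same six compound concentrations in triplicate and incubated 5 days. Minimum cytotoxic dose estimated by microscopic examination.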
Assay [7] relates to MOLT-4. As to the kind of experiment: Cytotoxic activity of compound against growing cultures of human leukemic T-cell lines Molt-4 100 uM. The assay is classed as functional.
Assay [8] relates to CCRF-CEM. Description: Cytotoxic activity of compound against growing cultures of human leukemic T-cell lines CEM at 100 uM. The assay is classed as functional.
For assay [9], the system named is MOLT-4. As to the kind of experiment: Cytotoxic activity of compound against growing cultures of human leukemic T-cell lines Molt-4 at 100 uM. The class given is functional.
For assay [10], the system named is CCRF-CEM. Description: Cytotoxic activity of compound against growing cultures of human leukemic T-cell lines CEM. The assay is classed as functional. The method, boiled down: (§2)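 Growing cultures of the human leukemic line (T-cell CEM or Molt 4; B-cell IM-9). CC50 taken from five compound concentrations spanning the CC50. Data are means of three replicate samples.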

Assay [11] deals with MOLT-4. As to the kind of experiment: Cytotoxic activity of compound against growing cultures of human leukemic T-cell lines Molt-4. The assay is classed as functional. Put shortly: as §2
The subject of assay [12] is IM-9. As to the kind of experiment: Cytotoxic activity of compound against growing cultures of human leukemicB-cell line IM-9. The assay is classed as functional. Put shortly: as §2

The structures appear in SMILES notation.

The CC50 is the concentration at which the toxic effect on the cells reaches its halfway point. Lower therefore signals greater toxicity to the cells. One may read the IC50 as the midpoint of a concentration-inhibition curve. High values mean weaker potency, low ones greater potency. In the case of `Nc1nc(Cl)c2ncn(C3CC(O)C(CO)S3)c2n1` (stereo unspecified), the 50% cytotoxic concentration (CC50) in the assay filed under Homo sapiens [1] was over 0.2 µM; with CCRF-CEM [3], 10 µM; in the assay with IM-9 [4] it was 42 µM; with MRC5 [6], 2 µM; in the assay on MOLT-4 [7], 3.8 µM. Also, the IC50 in the assay listed under Homo sapiens [2] is 0.001 µM; in the assay on MRC5 [5], 0.1 µM.

As for `CCCNc1nc(N)nc2c1ncn2C1CC(O)C(CO)S1` (stereo unspecified), the values for the CC50 in the assay listed under Homo sapiens [1] and in the assay with MRC5 [6] were over 0.2 µM and over 50 µM, respectively. The 50% inhibitory concentration (IC50) stood at 0.061 µM in the assay listed under Homo sapiens [2] and 2 µM in the assay on MRC5 [5]. Also, the figures for the Control in the assay on CCRF-CEM [8], in the assay on IM-9 [4] and with MOLT-4 [9] were 68%, 92% and 52%, respectively.

In the case of `C=CCNc1nc(N)nc2c1ncn2C1CC(O)C(CO)S1` (stereo unspecified), the CC50 in the assay filed under Homo sapiens [1] is over 0.2 µM; in the assay on CCRF-CEM [10], 60 µM; in the assay on MOLT-4 [11] it was 40 µM; with MRC5 [6], over 200 µM. The IC50 in the assay listed under Homo sapiens [2] stood at 0.058 µM; with MRC5 [5] it was 1.5 µM. For the same molecule, the Control in the assay on IM-9 [4] stood at 67%.

Regarding `CSc1nc(N)nc2c1ncn2C1CC(O)C(CO)S1` (stereo unspecified), the figures for the CC50 in the assay filed under Homo sapiens [1] and in the assay with MRC5 [6] were over 200 µM and over 20 µM, respectively. Besides, the half-inhibitory concentration (IC50) in the assay listed under Homo sapiens [2] is 0.45 µM; in the assay on MRC5 [5], 2 µM. The Control in the assay with CCRF-CEM [8] stood at 78%; in the assay on IM-9 [4], 88%; in the assay with MOLT-4 [9], 73%.

For `Nc1nc(N2CCCCC2)c2ncn(C3CC(O)C(CO)S3)c2n1` (stereo unspecified), the half-maximal cytotoxic concentration (CC50) in the assay listed under Homo sapiens [1] and in the assay on MRC5 [6] was over 200 µM in each case. The IC50 in the assay listed under Homo sapiens [2] amounted to 4 µM; in the assay on MRC5 [5] it was 6 µM. Also, the Control stood at 80% with CCRF-CEM [8], 88% in the assay with IM-9 [4] and 77% in the assay on MOLT-4 [9].

As for `COc1nc(N)nc2c1ncn2C1CC(O)C(CO)S1` (stereo unspecified), the CC50 is 14 µM in the assay listed under Homo sapiens [1]; 8 µM in the assay on CCRF-CEM [10]; 5 µM with IM-9 [12]; 2 µM in the assay with MOLT-4 [11]; over 5 µM in the assay on MRC5 [6]. Further, the concentration for half-maximal inhibition (IC50) is 0.0025 µM in the assay listed under Homo sapiens [2] and 0.062 µM in the assay on MRC5 [5].

Turning to `Nc1nc(O)c2ncn(C3CC(O)C(CO)S3)c2n1` (stereo unspecified), the CC50 in the assay listed under Homo sapiens [1] amounted to 13 µM; in the assay with CCRF-CEM [10], 9 µM; in the assay on IM-9 [12], 4 µM; in the assay on MOLT-4 [11], 14 µM; with MRC5 [6], 2 µM. For the same molecule, the concentration for half-maximal inhibition (IC50) in the assay filed under Homo sapiens [2] worked out at 0.002 µM; with MRC5 [5], 0.06 µM.

`Nc1nc(N2CCCC2)c2ncn(C3CC(O)C(CO)S3)c2n1` (stereo unspecified): the CC50 in the assay listed under Homo sapiens [1] and in the assay on MRC5 [6] was over 200 µM in each case. For the same molecule, the values for the IC50 in the assay filed under Homo sapiens [2] and in the assay on MRC5 [5] were 0.85 µM and 10 µM, respectively. Besides, the Control with CCRF-CEM [8] is 71%; in the assay on IM-9 [4], 99%; in the assay with MOLT-4 [9] it was 112%.

Take `Nc1nc(OCC2CC2)c2ncn(C3CC(O)C(CO)S3)c2n1` (stereo unspecified): the CC50 in the assay listed under Homo sapiens [1] is over 0.2 µM; with CCRF-CEM [10], 41 µM; in the assay with IM-9 [12], 61 µM; with MOLT-4 [11], 13 µM; in the assay on MRC5 [6] it was over 20 µM. In addition, the IC50 came to 0.035 µM in the assay listed under Homo sapiens [2] and 0.6 µM with MRC5 [5].

As for `CCN(C)c1nc(N)nc2c1ncn2C1CC(O)C(CO)S1` (stereo unspecified), the CC50 in the assay filed under Homo sapiens [1] was over 200 µM; in the assay with MRC5 [6], over 20 µM. The IC50 in the assay listed under Homo sapiens [2] came to 0.19 µM; in the assay on MRC5 [5] it was 2 µM. Besides, the values for the Control in the assay on CCRF-CEM [8], in the assay with IM-9 [4] and with MOLT-4 [9] were 69%, 85% and 77%, respectively.

Regarding `CC(C)Nc1nc(N)nc2c1ncn2C1CC(O)C(CO)S1` (stereo unspecified), the 50% cytotoxic concentration (CC50) in the assay listed under Homo sapiens [1] is over 200 µM; with MRC5 [6], over 100 µM. Besides, the figures for the IC50 in the assay filed under Homo sapiens [2] and with MRC5 [5] were 0.3 µM and 4 µM, respectively. Moreover, the Control in the assay with CCRF-CEM [8] stood at 80%; in the assay on IM-9 [4], 90%; in the assay on MOLT-4 [9], 77%.

With `Nc1nc(NC2CC2)c2ncn(C3CC(O)C(CO)S3)c2n1` (stereo unspecified), the CC50 in the assay listed under Homo sapiens [1] came to 77 µM; with MRC5 [6], 15 µM. Also, the values for the IC50 in the assay listed under Homo sapiens [2] and in the assay on MRC5 [5] were 0.0072 µM and 0.2 µM, respectively. The Control was found to be 68% with CCRF-CEM [8], 78% in the assay with IM-9 [4] and 11% in the assay with MOLT-4 [9].

Regarding `CN(c1nc(N)nc2c1ncn2C1CC(O)C(CO)S1)C1CC1` (stereo unspecified), the CC50 in the assay listed under Homo sapiens [1] is 101 µM; in the assay on MOLT-4 [11] it was 100 µM; with MRC5 [6], over 20 µM. The IC50 stood at 0.3 µM in the assay listed under Homo sapiens [2] and 2 µM in the assay on MRC5 [5]. In addition, the Control in the assay on CCRF-CEM [8] came out at 58%; in the assay with IM-9 [4], 72%.
